Assay outcomes as filed in PubChem.
Shown are actives, neighbours in structure and some others; about 3.1% of the full set was active somewhere.
TbHK1 inh – blocks Trypanosoma brucei hexokinase 1 activity; recombinant TbHK1, G6PDH-coupled NADH A340; inhibition, % at 10 µM; 0.11% of 220,000 active;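 active = inhibition of 50% or more in the single-dose primary screen; inactive = inhibition below 50%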
HSF1 activator – increases HSF-1 driven luciferase reporter signal. NIH3T3-HGL HSF-1 luciferase reporter, MG132, 8 h; 100% = twice DMSO control signal. activation, % at 9 µM. 1.7% of 300,000 active;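 active = mean replicate activation of at least 50% with a set share of replicates each reaching 50%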;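 note: 0% = median of the neutral control wells and 100% = twice that signal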
HSF1 inh – HSF1 inhibition. NIH3T3-HGL HSE-luciferase, MG132-induced, luminescence 8 h; hits give low values. activity change, negative = inhibition, % at 7.5 µM (by protocol). 0.77% of 300,000 active. AID 2098;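 active = more than half of replicate wells show activity change below -50%, luminescence cut by over half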;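 note: luciferase reports HSF-1 transcriptional activity via heat shock element; 0% = median of DMSO wells and -100% = zero luminescence signal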
Hsp70 act – switches on Hsp70 transcription | HeLa Hsp70 promoter luciferase reporter, luminescence; scaled: vehicle 0, proteasome-inhibitor control 100% | 0.04% of 200,000 active | activation, % at 10 µM | AID 1203;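 active = activation above the mean across all tested compounds plus 3 SD, cutoff set per campaign, cut at about 5.5% in these data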;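 note: 100% = MG132 at 30 µM as the positive control and 0% = DMSO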
HSP90 refold inh – blocks HSP90-mediated luciferase refolding in reticulocyte lysate. inhibition, % at 5.6 µM. 0.91% of 290,000 active. Rabbit reticulocyte lysate, luciferase refolding luminescence, 3 h;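 active = inhibition above the screen-wide mean plus 3 SD, computed separately per campaign, cut at about 16% in these data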;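 note: 0% = DMSO wells and 100% = 60 µM geldanamycin wells; inhibitors lower the luminescence because luciferase stays unfolded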
HKDC1 inh – blocks human hexokinase HKDC1 activity | Q2TB90 | recombinant HKDC1, G6PDH/diaphorase resazurin coupled fluorescence | inhibition, % at 20 µM | 0.16% of 340,000 active;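 active = inhibition above about 35% when tested at 20 µM, limit read from the data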;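 note: plate controls were DMSO wells with enzyme for no effect and DMSO wells lacking enzyme for full effect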
Target sequence (Q2TB90 whole entry, looked up): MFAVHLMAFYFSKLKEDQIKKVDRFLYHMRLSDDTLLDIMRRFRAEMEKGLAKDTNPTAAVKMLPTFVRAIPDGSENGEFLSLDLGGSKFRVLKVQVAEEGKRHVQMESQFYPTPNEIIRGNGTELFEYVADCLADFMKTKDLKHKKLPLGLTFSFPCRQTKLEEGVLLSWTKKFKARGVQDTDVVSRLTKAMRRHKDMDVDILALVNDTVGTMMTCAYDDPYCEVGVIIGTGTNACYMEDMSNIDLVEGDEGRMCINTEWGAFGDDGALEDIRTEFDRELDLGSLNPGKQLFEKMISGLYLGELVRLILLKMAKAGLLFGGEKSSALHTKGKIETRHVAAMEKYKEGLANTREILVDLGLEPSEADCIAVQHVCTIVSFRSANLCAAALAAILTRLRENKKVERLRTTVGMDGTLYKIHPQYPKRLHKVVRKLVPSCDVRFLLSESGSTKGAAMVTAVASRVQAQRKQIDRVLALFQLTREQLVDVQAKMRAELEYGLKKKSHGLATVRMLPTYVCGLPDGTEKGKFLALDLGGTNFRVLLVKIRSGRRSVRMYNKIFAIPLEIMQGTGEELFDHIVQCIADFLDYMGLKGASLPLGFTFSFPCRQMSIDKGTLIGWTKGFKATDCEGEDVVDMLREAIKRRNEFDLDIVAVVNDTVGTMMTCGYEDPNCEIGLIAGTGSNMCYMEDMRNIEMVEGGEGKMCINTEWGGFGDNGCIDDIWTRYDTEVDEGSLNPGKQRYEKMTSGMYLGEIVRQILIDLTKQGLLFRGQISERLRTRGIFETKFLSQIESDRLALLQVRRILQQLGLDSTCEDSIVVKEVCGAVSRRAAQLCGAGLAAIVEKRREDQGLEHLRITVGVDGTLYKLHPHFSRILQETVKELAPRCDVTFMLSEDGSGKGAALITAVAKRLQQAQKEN
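test system = in-house recombinant HK5 (HKDC1) enzyme | amount = HKDC1 at 5 µg/mL | control set = DMSO-enzyme wells negative, buffer-substituted wells positive | compound = one dose of 20 µM, 1% DMSO | schedule = reaction time 90 min, room temperature, protected from light | technique = resorufin fluorescence at 613 nm | reagent = glucose with 1 mM ATP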
An asterisk follows results filed as active; ? = inconclusive; / = no result given.

SMILES | TbHK1 inh | HSF1 activator | HSF1 inh | Hsp70 act | HSP90 refold inh | HKDC1 inh
CC(=O)c1ccccc1C(=O)N1CCCC(C(=O)c2ccc(C(F)(F)F)cc2)C1 (centres undefined) | / | 21.8 | 16.2 | / | 0.7 | 2.9
Cc1occc1C(=O)N1CCN(S(=O)(=O)c2ccc(F)cc2)CC1 | / | / | / | / | / | -4.3
O=C(c1ccco1)N1CCCN(Cc2cn[nH]c2-c2ccc(-c3ccccc3)cc2)CC1 | -3.3 | 76.3* | 34.0 | 0.9 | 8.5 | -1.1
ON=C1c2ccccc2-c2ccccc21 | / | 56.5* | 20.3 | / | 2.9 | -5.3
COc1ccc(NC(=O)CCCCC#Cc2ccccc2)cc1 | / | 13.5 | 1.7 | / | / | -0.8
Cc1ccc(SCc2[nH]nc3c2C(c2ccc(C)o2)C(C#N)=C(N)O3)cc1 (centres undefined) | 2.5 | -73.8 | -66.2* | -0.2 | 3.4 | -4.4
CNC(=S)NNC(=O)c1cccn(Cc2ccc(Cl)c(Cl)c2)c1=O | -20.3 | 13.7 | 17.8 | -0.4 | -1.4 | -5.7
Fc1ccccc1N1CCN(c2cnc3ccccc3n2)CC1 | -9.4 | 62.4* | 35.9 | -0.2 | 6.5 | -3.1
O=C(c1ccc([N+](=O)[O-])cc1)N1CCc2ccccc21 | / | 1.9 | 4.6 | / | / | -2.9
CC(=O)c1ccc(NC(=O)C(C)Sc2n[nH]c(-c3cccnc3)n2)cc1 (centres undefined) | / | -14.7 | -4.6 | / | -4.2 | 26.8
Fc1ccccc1-c1nc2nc3ccccc3nc2n1CC1CCCO1 (centres undefined) | -60.4 | 62.6* | 20.9 | / | 0.1 | 5.8
COc1ccc(N)c2c1C(=O)c1ccccc1C2=O | 3.3 | 54.3* | 30.5 | 0.0 | -1.3 | -2.0
CCN(CC)c1ccc(S(=O)(=O)N2CCOCC2)cc1NC(=O)CSc1nncs1 | / | -1.2 | 1.2 | / | / | -2.6
Cc1nnc(NC(=O)c2nc(S(=O)(=O)Cc3ccccc3)ncc2Cl)s1 | / | -39.3 | -35.5 | / | 5.0 | 2.7
Cn1c(=Nc2ccccc2)sc2ccccc21 | -6.0 | 7.2 | -0.7 | -0.3 | 1.7 | -1.1
c1ccc2c(c1)CC1(CCCCC1)n1nnnc1-2 | 0.5 | -66.4 | -59.2* | -0.4 | -1.2 | 3.4
NNC(=O)c1ccc(COc2ccc3ccccc3c2)o1 | 3.6 | 48.5 | 17.0 | / | 3.1 | 11.4
COc1cc(/C=N/NC(=O)c2nnn(-c3nonc3N)c2C(C)C)ccc1OCc1ccccc1 | / | 42.6 | 24.6 | / | 3.1 | 1.6
O=[N+]([O-])c1ccc(O)c(C=Nc2ccc3c(c2)OCCO3)c1 | -25.6 | -67.6 | -64.4* | -0.3 | 0.2 | -3.0
Cc1cc(C)c(N(C(=O)c2csnn2)C(C(=O)NC2CCCC2)c2ccncc2)c(C)c1 (centres undefined) | / | -81.5 | -76.0* | / | -4.9 | 0.4
O=[N+]([O-])c1cc(Cl)cc(/C=N/Nc2nc3ccccc3s2)c1O | -4.1 | 35.2 | 18.7 | 0.1 | -2.6 | -9.9
Cc1ccc(/C=C/C(=O)Nc2ccccc2C(N)=O)cc1 | -9.6 | 59.1* | 17.8 | -0.1 | 2.3 | -2.2
Cc1cc(OCC(=O)N[C@@H](CSCc2ccccc2)C(=O)O)c2c(C)c(C)c(=O)oc2c1 | / | -18.1 | -1.4 | / | -1.3 | 2.8
Nc1nnnn1/N=C\c1ccc(Cl)c([N+](=O)[O-])c1 | -0.6 | ? | 13.7 | -0.4 | 0.4 | 3.9
CCCCn1c(SC(C)C(=O)NCC2CCCO2)nc2cc(C(=O)OC)ccc2c1=O (centres undefined) | / | 7.9 | -0.6 | / | / | 0.7
SMILES | TbHK1 inh | HSF1 activator | HSF1 inh | Hsp70 act | HSP90 refold inh | HKDC1 inh
CCOC(=O)c1c(C)oc2c1cc(O)c1ccccc12 | -9.1 | 58.0* | 36.5 | 0.2 | 0.1 | 5.8
C=CCc1cccc(CNc2nc3ccccc3n2CCN2CCOCC2)c1O | -3.8 | 117.6* | 87.7 | -0.1 | -1.2 | 18.1
COc1ccc(Br)cc1C1NC(=O)NC(C)=C1C(=O)N(C)C (centres undefined) | -1.9 | 2.3 | 2.3 | -0.2 | -0.9 | -1.3
Cn1ccnc1SCC(=O)c1ccc2ccccc2c1 | -7.9 | 212.6* | 207.2 | 0.3 | -0.9 | -0.4
CCOC(=O)Nc1cc2c(cc1[N+](=O)[O-])-c1ccccc1C2=O | / | / | / | / | / | -2.0
CCc1cccc(CC)c1NC(=O)COC(=O)CC1c2ccccc2CCN1S(=O)(=O)c1ccc(F)cc1 (centres undefined) | 43.5 | 61.8* | 31.3 | 0.1 | 1.8 | 12.2
O=C(OCc1ccc(Br)cc1F)c1cc2ccccc2oc1=O | / | 1.0 | -8.3 | / | -2.0 | -0.5
O=C(CSc1n[nH]c(=O)n1-c1ccccc1)N1CCOCC1 | / | 8.3 | -5.0 | / | -3.9 | -6.4
Cc1ccc(SCCCn2cncn2)cc1 | 1.2 | -78.6 | -70.5* | -0.1 | 3.1 | -5.2
CN(C)c1nc(N)nc(CSc2nnnn2-c2ccc(F)cc2)n1 | 1.8 | 60.2* | 20.4 | 0.2 | 7.1 | 7.8
Clc1ccc(-n2c(SC/C=C/c3ccccc3)nnc2-c2cccnc2)cc1 | -3.8 | 69.1* | 38.0 | -0.2 | 6.1 | -6.4
COc1ccc(NC(=O)c2nc(S(=O)(=O)Cc3cccc(C)c3)ncc2Cl)c(OC)c1 | / | 204.4* | 170.7 | / | 1.2 | -2.9
Oc1c(Br)cc(Br)cc1C=Nc1cccc2ncccc12 | / | 62.0* | 37.5 | / | / | 31.4
Cc1ccc2ccccc2[n+]1CCCS(=O)(=O)[O-] | -3.2 | -3.9 | -2.0 | -0.1 | -4.0 | -1.0
Cc1cc(C(=O)OCC(=O)N2CCC(C)CC2)c2ccccc2n1 | / | / | / | / | / | -0.9
O=C(COC(=O)Cn1cc(C(F)(F)F)ccc1=O)NCc1ccccc1 | / | / | / | / | / | -5.1
CC1(CCCN2C(=O)c3ccccc3C2=O)OCCO1 | / | -4.1 | 5.6 | / | / | -7.8
COc1cccc(NC(=O)c2ccc3c(c2)N(C)CCS3)c1 | / | 92.4* | 62.6 | / | -0.7 | -0.7
CCOC(=O)c1ccccc1NC(=O)c1cc2ccccc2o1 | / | -15.1 | -1.3 | / | -0.3 | -0.1
COc1ccccc1-n1ccnc(SCC(=O)NC2CCCC2)c1=O | / | -2.2 | -0.5 | / | / | -1.4
C=CCc1cccc(CNc2nc3ccccc3n2C)c1O | / | 40.4 | 12.9 | / | -1.8 | -0.4
CCc1nc(SCC(=O)Nc2ccc(F)cc2F)c2c(=O)n(C)c(=O)n(C)c2n1 | / | 6.2 | 1.5 | / | -2.4 | -3.2
O=C(Nc1cccc(-c2cn3ccccc3n2)c1)c1cccc(Cl)c1 | -4.2 | -10.4 | 0.3 | -0.1 | 0.3 | -4.4
C/C(=N\Nc1ccc([N+](=O)[O-])cc1)c1ccco1 | -4.2 | 55.3* | 14.9 | 0.5 | -7.3 | 8.0
O=c1[nH]c(=O)c2[nH]c(=S)n(-c3ccccc3)c2[nH]1 | / | / | / | / | / | -5.9
SMILES | TbHK1 inh | HSF1 activator | HSF1 inh | Hsp70 act | HSP90 refold inh | HKDC1 inh
N#Cc1c(-c2ccc3c(c2)OCO3)csc1N | 3.1 | -83.3 | -81.3* | -0.4 | -0.8 | -4.0
COCCN1CCN(C(=O)C2CCC(=O)N(Cc3cccc(C(F)(F)F)c3)C2)CC1 (centres undefined) | / | -2.9 | 2.3 | / | -3.2 | -10.1
O=c1[nH]c2c(s1)C=Nc1ccccc1N2 | 1.4 | 69.6* | 33.8 | -0.3 | -1.8 | -5.4
COc1cccc(-c2nc3sc4c(c3c(=O)[nH]2)CCCCC4)c1 | -3.0 | 53.1* | 26.3 | -0.2 | -6.2 | -0.1
COc1cccc(OCc2cc(C(=O)N(C)Cc3nc4ccccc4[nH]3)no2)c1 | / | 61.2* | 32.4 | / | 0.3 | 1.7
Cc1ccc(N=C2NC(=O)/C(=C/c3cccn3C)S2)cc1 | -1.7 | 17.9 | 15.6 | / | -5.3 | -4.6
